Source: PubChem (The Scripps Research Institute Molecular Screening Center)
core dimer inh: blocks dimerization of HCV core protein; TR-FRET GST/Flag-core106 dimerization, 1536-well; inhibition, % at 5 µM; 300,000 tested, 0.33% active; AID 1899;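 active = inhibition above the mean of all tested compounds plus 3 SD, set per screening campaign, cut at about 45% in these data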
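System – GST-tagged and Flag-tagged HCV core protein residues 1-106 · Repeats – one well for each compound · Technique – TR-FRET 671 and 617 nm emission · Doses – one concentration, 5 µM, in 0.5% DMSO · Times – 4 h, 22.5 °C incubation · Also added – Eu donor and XL665 acceptor anti-tag antibodies · Measure – percent inhibition of core106 dimerization signal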
VIM-2 inhibitor: blocks Pseudomonas aeruginosa VIM-2 metallo-beta-lactamase; purified VIM-2, nitrocefin hydrolysis, epi-absorbance fluorescence; inhibition, % at 5.6 µM; 290,000 tested, 0.89% active; AID 1527;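 active = inhibition above the mean of all tested compounds plus 3 SD, cutoff set per screening run, cut at about 7.5% in these data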;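 note: red hydrolysis product quenches plate fluorescence so inhibitors raise well fluorescence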
IMP-1 inhibitor: blocks Pseudomonas aeruginosa IMP-1 metallo-beta-lactamase | AID 1556 | purified IMP-1, nitrocefin hydrolysis, epi-absorbance fluorescence | 290,000 tested, 0.45% active | inhibition, % at 5.6 µM;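 active = inhibition above the mean plus 3 SD of all compounds in the same screening run, cut at about 4.5% in these data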
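System – purified recombinant IMP-1 beta-lactamase · Input – IMP-1 dispensed at 0.2 nM · Timing – 15 min preincubation plus 25 min reaction at 25 °C · Signal – Epi-absorbance fluorescence, 480 nm excitation, 530 nm emission · Measure – percent IMP-1 inhibition derived from blank-referenced optical density · Controls – Enzyme-plus-DMSO low control, enzyme-free DMSO high control · Replication – singlicate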
DNA FID counter: displaces DNA intercalator in HCV helicase counter-screen | DNA fluorescent intercalator displacement, fluorescence | inhibition, % at 7.9 µM | 290,000 tested, 0.17% active | AID 1845; in the data active = inhibition above about 37%;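 note: higher means more ethidium bromide displaced from hairpin DNA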
A number is an active result; – = inactive; · = not tested or not shown. Rows were chosen to be rich in hits. Some 1.6% of all compounds tested hit in one or more screens of this group.

SMILES	core dimer inh	VIM-2 inhibitor	IMP-1 inhibitor	DNA FID counter
CN(C)c1ccc(C(=S)N2CCCCCC2)cc1	–	–	5.5	–
CCn1c2ccccc2c2nc3ccccc3nc21	–	9.9	–	–
COCCN(C(=O)c1cccc(-n2cnnn2)c1)c1c(N)n(CC(C)C)c(=O)[nH]c1=O	–	·	·	·
COCCn1cnnc1SCC(=O)c1ccc(S(=O)(=O)N2CCCC2)cc1	54	–	–	–
CC(=O)NCc1cc(-c2nn(C)c(=O)c3ccccc23)ccc1C	–	–	–	–
O=C1[C@H]2[C@@H](/C=C/c3ccccc3)N3C(=O)CN(CC4CC4)C(=O)[C@@]3(Cc3ccccc3)[C@H]2C(=O)N1c1ccccc1	–	–	–	–
Cc1ccc(Nc2c(-c3ccccn3)nc3ccc(C)cn23)cc1	–	–	–	–
O=C(Cn1cc[n+](Cc2ccccc2)c1)c1ccc([N+](=O)[O-])cc1	–	–	–	44
O=C(COc1ccc2c3c(c(=O)oc2c1)CCCC3)NCc1ccccn1	–	7.8	–	–
COc1cccc(C(=O)NC2CC3CCCC(C2)N3CC(=O)Nc2ccccc2)c1 (configuration not stated)	–	–	28	–
CCOC(=O)C1CCCN(C2=NC(=O)/C(=C/c3ccc(O)c(OCC)c3)S2)C1 (configuration not stated)	–	8.9	–	–
O=c1c2ccccc2oc2ccc(Oc3ccccc3)cc12	–	–	–	–
CSc1nnc2c(n1)OC(C)=Nc1ccccc1-2	–	10.9	–	–
O=C(Nc1ccccc1)C1Cc2ccccc2CN1C(=O)c1ccco1 (configuration not stated)	58.6	–	–	–
COc1ccc(C2N(c3ccc4c(c3)OCCO4)C(=O)C2(F)F)cc1OC (configuration not stated)	–	–	–	–
O=C(NC1CC1)c1cc(OCC(F)(F)F)ccc1OCC(F)(F)F	–	–	–	–
CCOC(=O)c1cnc2ccc(OCC)cc2c1NCCN1CCOCC1	–	–	–	–
CCCn1c(=O)c2ccccc2n2c(SCCNCCO)nnc12	–	11	–	–
CCOc1ccc(-n2c(N)c(C(=O)NCc3ccco3)c3nc4ccccc4nc32)cc1	–	–	–	–
CC(=O)Nc1nnc(SCC(=O)NCC2CCCO2)s1 (configuration not stated)	–	·	·	·
O=C(NCC1CCCO1)c1nn2cccnc2c1Cl (configuration not stated)	–	–	–	–
CCCn1c(=O)c2ccccc2n2c(SCC(=O)c3ccccc3)nnc12	–	–	–	–
CC(Oc1cc2oc(=O)c3c(c2cc1Cl)CCC3)C(=O)NCc1ccccn1 (configuration not stated)	–	11.5	–	–
O=C(Nc1cccc(S(=O)(=O)Nc2ccc(Cl)cc2)c1)c1ccc(Cl)nc1	–	–	–	–
CCCCN(CC)S(=O)(=O)N1CCC(C(=O)NCCCN2CCOCC2)CC1	–	–	6.6	–
SMILES	core dimer inh	VIM-2 inhibitor	IMP-1 inhibitor	DNA FID counter
CC(C)(C)C(=O)O/N=C1\CCS(=O)(=O)c2sccc21	–	–	–	–
O=P(O)(O)c1ccccc1OCCOCCOc1ccccc1P(=O)(O)O	–	23	–	–
O=C1C=C(O)c2cccc3cccc1c23	–	–	–	–
NC(=O)COC(=O)c1cccc2c1-c1ccccc1C2=O	–	7.9	–	–
CC(Oc1ccc2c(c1)oc(=O)c1ccccc12)C(=O)NCCCN1CCOCC1 (configuration not stated)	–	12	–	–
Cc1cccc(C)c1NC(=O)c1cn(-c2ccccc2)nc1-c1ccccc1	–	–	–	–
Cc1ccc(-c2cc(C(F)(F)F)n3nc(C(=O)N4CCN5CCCC5C4)cc3n2)cc1 (configuration not stated)	–	10	–	–
O=C(C1CCC(Cn2c(=S)[nH]c3ccccc3c2=O)CC1)N1CCN(c2ccccc2)CC1 (configuration not stated)	53	–	–	–
O=C(COC(=O)C1(c2ccccc2F)CCCC1)N1CCc2ccccc21	–	–	–	–
OCCC1CN(Cc2cccc3nccnc23)CCN1C1CCCC1 (configuration not stated)	–	–	–	–
CCOC(=O)C1CCCN(c2nc(C)nc3c2oc2ccccc23)C1 (configuration not stated)	–	10	–	–
O=C(c1cc(-c2ccco2)nn1-c1cccc(Cl)c1)N1CCCCC1	56	–	–	–
C#CCOCCOCCOCCNc1nc(N2CCN(C(=O)[C@H]([C@@H](C)CC)n3cc([C@@H](N)CO)nn3)CC2)nc(N2CCN(C(=O)[C@H](Cc3ccc(O)cc3)n3cc([C@@H](N)CC(C)C)nn3)CC2)n1	–	–	–	41
COC(=O)c1cc(Sc2cccc(Cl)c2Cl)ccn1	–	9.2	–	–
COCc1c(Br)c(C)nc(OCC(=O)N/N=C/c2cc(C)n(-c3ccc([N+](=O)[O-])cc3)c2C)c1C#N	48	–	–	–
CCCCn1c(Cc2ccccc2)n[nH]c1=S	–	–	–	–
CCn1c2ccccc2c2cc(CNCCCN3CCOCC3)ccc21	–	–	–	46.9
CCOC(=O)C(/C=C(\C#N)C(=O)OCC)=C(/N)N1CCN(c2ccccc2)CC1	–	–	–	–
COC(=O)N/N=C/c1cccc(OC(=O)c2ccc3c(c2)OCO3)c1	–	–	–	–
C/C=C/C(=O)Nc1cccc(C2=NOC3(C2)C[C@H](C(N)=O)N(C(=O)/C=C/C)C3)c1 (some centres not stated)	–	·	·	·
CCOC(=O)N1CCN(c2c(-c3ccc(C(C)C)cc3)c(=O)c2=O)CC1	–	–	5.3	–
O=C1C=C(NNC(=O)c2ccncc2)CC(c2ccccc2)C1 (configuration not stated)	–	–	5.9	–
COc1cccc(NC(=S)Nc2cc(C)cc(C)n2)c1	86	–	–	–
Cc1cc(OC(C)C(=O)NCC(O)c2ccccc2)c2c(C)c(C)c(=O)oc2c1 (configuration not stated)	–	–	–	–
O=C(NO)c1cc(OCC(F)(F)F)ccc1OCC(F)(F)F	–	11.6	–	–
SMILES	core dimer inh	VIM-2 inhibitor	IMP-1 inhibitor	DNA FID counter
CCN(CC)C(=O)CSc1nnc(-c2cc3ccccc3cc2O)n1CC	–	10	–	–
CCC(C)c1ccccc1NC(=O)c1cccnc1 (configuration not stated)	–	–	–	–
N#C/C(=C/c1cn(-c2ccccc2)nc1-c1cccc(S(=O)(=O)N2CCCC2)c1)C(=O)NCc1ccco1	71.0	–	–	–
CC(C)(C)Cc1nnc(NC(=O)Cc2cccs2)s1	51	–	–	–
c1coc(-c2nnc3sc(Cc4cccs4)nn23)c1	–	–	–	–
O=C(Nc1ccccc1)N1CCCN(c2c(Cl)cncc2Cl)CC1	–	–	–	–
Cc1ccc(C)c(-n2c(-c3ccc4c(c3)OCO4)n[nH]c2=S)c1	–	–	–	–
Cc1cccn2c(=O)c3cc(C(=O)NCCN4CCOCC4)c(=N)n(CCN4CCOCC4)c3nc12	–	11	–	–
O=c1c2ccccc2oc2ccc(NCCCN3CCOCC3)cc12	–	9.8	–	–
CCCn1c(CCC(=O)O)ccc1-c1ccc(OC)cc1	46	–	–	–
